Laboratory results published in ChEMBL document CHEMBL1133331, “Guanylpiperidine peptidomimetics: potent and selective bis-cation inhibitors of factor Xa” (Bioorg Med Chem Lett, 2000).

Columns and labels:
[1] = Ratio of inhibitory concentration of prothrombinase to that of human factor Xa was determined
Coagulation factor X [2] = target: T1, Coagulation factor X (Homo sapiens, UniProt P00742); assay: In vitro inhibition of human Coagulation factor X.
[3] = Concentration required to inhibit the activation of human prothrombin in a preformed complex of factor Xa, factor IIa and phospholipid in vitro; settings: in the assay text read “factor Va” for “factor IIa”
Summary of the method: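 The assembled prothrombinase complex was assayed with its natural substrate, prothrombin, to measure inhibition of prothrombin activation. IC50 is the concentration giving 50% inhibition.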

Prothrombin = Prothrombin (Homo sapiens, UniProt P00734); assay: In vitro inhibition of human thrombin.
Summary of the method: (§1)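 Purified human enzymes (plasmin, thrombin/factor IIa, trypsin) were each tested for inhibitor-dependent cleavage of a chromogenic substrate. IC50 is the concentration that blocks 50% of substrate cleavage.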

Serine protease 1 = Serine protease 1 (Homo sapiens, UniProt P07477); assay: In vitro inhibition of human trypsin.
Sequence of Serine protease 1 (P07477 whole entry): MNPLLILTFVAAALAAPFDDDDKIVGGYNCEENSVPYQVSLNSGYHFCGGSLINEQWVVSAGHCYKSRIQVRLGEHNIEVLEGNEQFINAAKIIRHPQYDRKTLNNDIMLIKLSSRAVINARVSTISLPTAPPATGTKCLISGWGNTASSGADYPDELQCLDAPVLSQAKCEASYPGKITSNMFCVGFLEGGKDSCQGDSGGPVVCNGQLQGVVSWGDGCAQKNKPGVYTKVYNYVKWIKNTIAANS
Summary of the method: as §1

Plasminogen = Plasminogen (Homo sapiens, UniProt P00747); assay: In vitro inhibition of human plasmin.
Sequence of Plasminogen (P00747 97-580 limits assumed): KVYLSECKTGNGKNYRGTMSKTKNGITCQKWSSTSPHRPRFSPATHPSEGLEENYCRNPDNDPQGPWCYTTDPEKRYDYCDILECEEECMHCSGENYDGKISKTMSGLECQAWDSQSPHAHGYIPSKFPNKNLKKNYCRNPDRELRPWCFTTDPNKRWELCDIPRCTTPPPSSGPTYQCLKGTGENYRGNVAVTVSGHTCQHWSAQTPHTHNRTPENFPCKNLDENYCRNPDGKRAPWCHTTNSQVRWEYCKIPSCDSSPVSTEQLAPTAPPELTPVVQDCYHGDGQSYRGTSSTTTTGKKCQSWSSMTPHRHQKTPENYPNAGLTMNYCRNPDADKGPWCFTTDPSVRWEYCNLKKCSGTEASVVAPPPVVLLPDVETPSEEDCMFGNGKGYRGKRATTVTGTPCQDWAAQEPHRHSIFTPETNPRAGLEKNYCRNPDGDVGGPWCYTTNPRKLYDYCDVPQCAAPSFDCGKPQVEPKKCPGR
Sequence of Plasminogen (P00747 581-810 limits assumed): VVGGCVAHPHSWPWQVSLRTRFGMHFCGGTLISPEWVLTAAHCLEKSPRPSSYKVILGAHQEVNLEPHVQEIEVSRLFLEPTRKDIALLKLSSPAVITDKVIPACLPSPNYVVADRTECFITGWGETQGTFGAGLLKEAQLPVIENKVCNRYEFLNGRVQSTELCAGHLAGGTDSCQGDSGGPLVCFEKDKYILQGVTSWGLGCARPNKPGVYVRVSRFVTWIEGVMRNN
Summary of the method: as §1

Coagulation factor X [4] = target: T1, Coagulation factor X; assay: Concentration required for classical fast inhibition of cleavage of the chromogenic substrate by human enzyme Coagulation factor X in vitro
Coagulation factor X [5] = target: T1, Coagulation factor X; assay: In vitro inhibitory activity against human Coagulation factor X
Coagulation factor X [6] = target: T1, Coagulation factor X; assay: Concentration required to inhibit the cleavage of the chromogenic substrate by human enzyme Coagulation factor X in vitro

T1 sequence (P00742 41-179 limits assumed): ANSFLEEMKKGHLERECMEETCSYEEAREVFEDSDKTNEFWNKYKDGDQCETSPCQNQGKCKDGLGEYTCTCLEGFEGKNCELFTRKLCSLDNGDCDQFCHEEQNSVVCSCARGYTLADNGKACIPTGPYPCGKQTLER
T1 sequence (P00742 235-488 limits assumed): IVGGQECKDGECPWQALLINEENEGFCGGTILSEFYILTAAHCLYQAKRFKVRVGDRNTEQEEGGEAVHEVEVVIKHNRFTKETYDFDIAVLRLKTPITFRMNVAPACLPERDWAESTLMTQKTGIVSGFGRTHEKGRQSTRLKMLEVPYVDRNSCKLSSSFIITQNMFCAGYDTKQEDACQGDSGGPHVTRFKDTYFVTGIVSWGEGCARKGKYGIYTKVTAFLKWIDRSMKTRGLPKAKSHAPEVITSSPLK

SMILES	Ratio [1]	IC50 (Coagulation factor X [2])	IC50 [3]	IC50 (Prothrombin)	IC50 (Serine protease 1)	IC50 (Plasminogen)	Ki (Coagulation factor X [4])	Ki (Coagulation factor X [5])	IC50 (Coagulation factor X [6])
N=C(N)NCCC[C@@H](NC(=O)OCc1ccccc1)C(=O)NCC(=O)N[C@H]1CCCN(C(=N)N)C1O (single isomer, unassigned) [listing 1 of 2 here]	0.23								
N=C(N)NCCC[C@@H](NC(=O)OCc1ccccc1)C(=O)NCC(=O)N[C@H]1CCCN(C(=N)N)C1O (stereo in doubt) [listing 1 of 2 here]		0.9 nM	3.4 nM						
N=C(N)N1CCC(C[C@@H](NS(=O)(=O)Cc2ccccc2-n2cnnn2)C(=O)NCC(=O)N[C@H]2CCCN(C(=N)N)C2O)CC1 (some centres undefined)	3	2.6 nM	69 nM	> 2500 nM	537 nM	872 nM	23 nM		
N=C(N)NCCC[C@@H](NS(=O)(=O)Cc1ccccc1)C(=O)NCC(=O)N[C@H]1CCCN(C(=N)N)C1O (some centres undefined)		0.9 nM		> 2500 nM	75 nM	1190 nM			
N=C(N)NCCC[C@@H](NC(=O)OCc1ccccc1)C(=O)NCC(=O)N[C@H]1CCCN(C(=N)N)C1O (single isomer, unassigned) [listing 2 of 2 here]		35 nM	7.9 nM						
N=C(N)N1CCCC(C[C@@H](NS(=O)(=O)Cc2ccccc2)C(=O)NCC(=O)N[C@H]2CCCN(C(=N)N)C2O)C1 (stereo in doubt) [listing 1 of 2 here]		0.92 nM	3.3 nM	> 2500 nM	31 nM	726 nM			
COC(=O)c1ccccc1CS(=O)(=O)N[C@H](CC1CCN(C(=N)N)CC1)C(=O)NCC(=O)N[C@H]1CCCN(C(=N)N)C1O (some centres undefined)		0.94 nM		> 2500 nM	147 nM	965 nM			
N=C(N)N1CCC(C[C@@H](NS(=O)(=O)Cc2ccccc2)C(=O)NCC(=O)N[C@H]2CCCN(C(=N)N)C2O)CC1 (some centres undefined)	3.7	0.83 nM	3.1 nM	> 2500 nM	169 nM	869 nM			
N=C(N)N1CCCC(C[C@@H](NS(=O)(=O)Cc2ccccc2C(=O)O)C(=O)NCC(=O)N[C@H]2CCCN(C(=N)N)C2O)C1 (single isomer, unassigned)		2.1 nM		> 2500 nM	240 nM	2500 nM			
COC(=O)c1ccccc1CS(=O)(=O)N[C@H](CC1CCCN(C(=N)N)C1)C(=O)NCC(=O)N[C@H]1CCCN(C(=N)N)C1O (stereo in doubt; form 2)		1.08 nM		> 2500 nM	124 nM	894 nM			
N=C(N)N1CCCC(C[C@@H](NS(=O)(=O)Cc2ccccc2)C(=O)NCC(=O)N[C@H]2CCCN(C(=N)N)C2O)C1 (single isomer, unassigned) [listing 1 of 2 here]		1.2 nM	4.2 nM	> 2500 nM	120 nM	919 nM			
N=C(N)N1CCC(C[C@@H](NS(=O)(=O)Cc2cccc(C(=O)O)c2)C(=O)NCC(=O)N[C@H]2CCCN(C(=N)N)C2O)CC1 (some centres undefined)	0.9	4.3 nM	14 nM	> 2500 nM	211 nM	231 nM	16 nM		
N=C(N)NCCC[C@@H](NC(=O)OCc1ccccc1)C(=O)NCC(=O)N[C@H]1CCCN(C(=N)N)C1O (stereo in doubt) [listing 2 of 2 here]	3.8								
CCOC(=O)c1ccc(CCOC(=O)N[C@H](CC2CCN(C(=N)N)CC2)C(=O)NCC(=O)N[C@H]2CCCN(C(=N)N)C2O)cc1 (some centres undefined)				> 2500 nM	158 nM	1440 nM		16 nM	
N=C(N)N1CCCC(C[C@@H](NS(=O)(=O)Cc2ccccc2C(=O)O)C(=O)NCC(=O)N[C@H]2CCCN(C(=N)N)C2O)C1 (stereo in doubt)		4.2 nM		352 nM	33 nM	> 2500 nM			
N=C(N)N1CCCC(C[C@@H](NS(=O)(=O)Cc2ccccc2)C(=O)NCC(=O)N[C@H]2CCCN(C(=N)N)C2O)C1 (single isomer, unassigned) [listing 2 of 2 here]	2								
COC(=O)N[C@H](CC1CCN(C(=N)N)CC1)C(=O)NCC(=O)N[C@H]1CCCN(C(=N)N)C1O (some centres undefined)				> 2500 nM	412 nM	> 2500 nM		23 nM	
N=C(N)N1CCCC(C[C@@H](NS(=O)(=O)Cc2ccccc2)C(=O)NCC(=O)N[C@H]2CCCN(C(=N)N)C2O)C1 (stereo in doubt) [listing 2 of 2 here]	3.6								
COC(=O)c1ccccc1CS(=O)(=O)N[C@H](CC1CCCN(C(=N)N)C1)C(=O)NCC(=O)N[C@H]1CCCN(C(=N)N)C1O (stereo in doubt; form 1)		1.37 nM		1100 nM	15 nM	1950 nM			
COC(=O)c1cccc(CS(=O)(=O)N[C@H](CC2CCN(C(=N)N)CC2)C(=O)NCC(=O)N[C@H]2CCCN(C(=N)N)C2O)c1 (some centres undefined)		2.2 nM		> 2500 nM	145 nM	387 nM			
N=C(N)N1CCC(C(NS(=O)(=O)Cc2ccccc2)C(=O)NCC(=O)N[C@H]2CCCN(C(=N)N)C2O)CC1 (some centres undefined)		1.1 nM		> 2500 nM	25 nM	678 nM			
N=C(N)N1CCC(C[C@@H](NS(=O)(=O)Cc2ccccc2C(=O)O)C(=O)NCC(=O)N[C@H]2CCCN(C(=N)N)C2O)CC1 (some centres undefined)	2.3	5.7 nM	12 nM	> 2500 nM	447 nM	2500 nM			5.3 nM
N=C(N)NCCC[C@@H](NC(=O)OCc1ccccc1)C(=O)NCC(=O)N[C@H]1CCCN(C(=N)N)C1O (stereo in doubt; 1)		34.9 nM		> 2500 nM	115 nM	> 2500 nM			
